Data: ChEMBL document CHEMBL4028902, “Azetidine and Piperidine Carbamates as Efficient, Covalent Inhibitors of Monoacylglycerol Lipase” (J Med Chem, 2017)

Experiments:
Monoglyceride lipase = target: T1, Monoglyceride lipase (Homo sapiens, UniProt Q99685); assay: Inhibition of human recombinant MAGL using 7-HCA as substrate preincubated for 30 mins followed by substrate addition measured after 60 mins by fluorescence assay
T1 sequence (Q99685 whole entry): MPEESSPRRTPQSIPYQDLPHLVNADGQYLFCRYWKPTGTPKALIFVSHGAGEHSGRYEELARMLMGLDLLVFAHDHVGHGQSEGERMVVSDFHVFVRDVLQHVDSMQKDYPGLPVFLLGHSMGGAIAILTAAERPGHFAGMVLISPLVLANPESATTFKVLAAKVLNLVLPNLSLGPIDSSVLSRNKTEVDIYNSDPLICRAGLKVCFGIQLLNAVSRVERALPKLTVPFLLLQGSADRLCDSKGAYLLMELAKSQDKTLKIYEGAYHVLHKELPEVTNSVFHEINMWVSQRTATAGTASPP
Summary of the method: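 Reaction started with 7-HCA (5 μM final), run 60 min, fluorescence Ex/Em 340/465. Percent inhibition versus no-compound and full-inhibition controls; IC50 from four-parameter fit.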

[1] = target: T2, Monoglyceride lipase (Homo sapiens) (UniProt Q99685); assay: Ratio of Kinact to Ki for human recombinant MAGL using 7-HCA as substrate after 60 mins by fluorescence assay
T2 sequence (whole entry): T1 sequence (Q99685 whole entry)
Summary of the method: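 Run as the MAGL 7-HCA assay, but substrate added with no preincubation (T = 0), fluorescence read every minute at decreasing compound concentrations to give progress curves. kobs from each curve; kinact/KI from a plot of kobs against compound concentration.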

[2] = target: T3, Fatty-acid amide hydrolase 1 (Homo sapiens, UniProt O00519); assay: Inhibition of human recombinant FAAH using arachidonoyl-AMC as substrate preincubated for 30 mins followed by substrate addition measured after 60 mins by fluorescence assay
T3 sequence (O00519 whole entry): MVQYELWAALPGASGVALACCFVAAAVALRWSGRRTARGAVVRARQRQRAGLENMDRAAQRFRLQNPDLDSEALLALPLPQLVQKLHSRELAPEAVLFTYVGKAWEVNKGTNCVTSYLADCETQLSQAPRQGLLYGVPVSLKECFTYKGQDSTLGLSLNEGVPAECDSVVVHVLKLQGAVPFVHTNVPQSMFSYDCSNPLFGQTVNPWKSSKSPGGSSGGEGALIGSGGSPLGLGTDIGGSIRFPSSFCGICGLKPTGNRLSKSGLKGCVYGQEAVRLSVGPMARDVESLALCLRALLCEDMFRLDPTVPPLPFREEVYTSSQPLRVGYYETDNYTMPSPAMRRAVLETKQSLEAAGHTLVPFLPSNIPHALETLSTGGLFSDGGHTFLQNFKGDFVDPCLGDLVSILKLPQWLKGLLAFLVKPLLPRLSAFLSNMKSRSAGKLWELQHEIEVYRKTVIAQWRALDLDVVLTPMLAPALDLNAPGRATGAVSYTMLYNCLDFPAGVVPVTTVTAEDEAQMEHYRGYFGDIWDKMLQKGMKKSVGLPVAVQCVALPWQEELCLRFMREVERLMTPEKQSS
Summary of the method: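 Human recombinant FAAH (0.0125 unit final) in 50 mM Tris pH 9.0, 1 mM EDTA, preincubated 30 min at room temperature with compound (final 30 μM–0.3 nM). Arachidonoyl-AMC added (5 μM final), reaction run 60 min, fluorescence Ex/Em 355/460. Percent inhibition versus no-compound and full-inhibition controls.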

[3] = Lipophilicity, log D of the compound; assay type: physicochemical; conditions: octanol/water

IC50 (Monoglyceride lipase)	Ratio [1]	IC50 [2]	logD [3]	SMILES
3.2 nM	18000 M⁻¹ s⁻¹	2500 nM	2.9	O=C(OC(C(F)(F)F)C(F)(F)F)N1CC(N2CCN(c3ncccn3)CC2)C1
0.41 nM	791000 M⁻¹ s⁻¹	160 nM	4.4	O=C(OC(C(F)(F)F)C(F)(F)F)N1CC(c2ccn(Cc3ccccc3)n2)C1
0.18 nM	978000 M⁻¹ s⁻¹	670 nM	4.6	O=C(OC(C(F)(F)F)C(F)(F)F)N1CC(c2ccn(-c3ccc(F)c(F)c3)n2)C1
1.9 nM	121000 M⁻¹ s⁻¹	> 30000 nM	3	O=C(OC(C(F)(F)F)C(F)(F)F)N1CC(c2ccnc(N3CCOCC3)n2)C1
0.74 nM	329000 M⁻¹ s⁻¹	1100 nM	2.8	O=C(OC(C(F)(F)F)C(F)(F)F)N1CC(c2ccn(-c3cnccn3)n2)C1
1.9 nM	102000 M⁻¹ s⁻¹	9400 nM	3.2	O=C(OC(C(F)(F)F)C(F)(F)F)N1CC(c2ccn(C3CCOCC3)n2)C1
0.3 nM	293000 M⁻¹ s⁻¹	490 nM	5.7	O=C(OC(C(F)(F)F)C(F)(F)F)N1CC(c2cc(-c3ccccc3)n(-c3ccccc3)n2)C1
0.38 nM	840000 M⁻¹ s⁻¹	420 nM	4.2	O=C(OC(C(F)(F)F)C(F)(F)F)N1CC(c2nc(-c3ccccc3)no2)C1
39 nM	4050 M⁻¹ s⁻¹	> 20000 nM	2.4	Cn1ccc(C2CN(C(=O)OC(C(F)(F)F)C(F)(F)F)C2)n1
